Reference: ChEMBL document CHEMBL4304755, “Diacetal Ditellurides as Highly Active and Selective Antiparasitic Agents toward Leishmania amazonensis” (ACS Med Chem Lett, 2019)

Tests used:
[1] = Selectivity index, ratio of CC50 for mouse J774A1 cells to IC50 for promastigote stage of Leishmania amazonensis MHOM/BR/Josefa; assay type: toxicity; conditions: read-out: Ratio CC50/IC50
How it was run: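 SI is calculated as CC50 on J774A1 cells divided by the corresponding IC50 on promastigotes.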

[2] = tested on: Leishmania amazonensis; assay: Antileishmanial activity against promastigote stage of Leishmania amazonensis MHOM/BR/Josefa incubated for 72 hrs by XTT assay; assay type: functional, organism-based
How it was run: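 Promastigotes; IC50 is the concentration giving 50% growth inhibition. Values are mean ± SD of three separate experiments.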

[3] = tested on: Leishmania amazonensis; assay: Ratio of IC50 for miltefosine to IC50 for test compound for antileishmanial activity against promastigote stage of Leishmania amazonensis MHOM/BR/Josefa incubated for 72 hrs by XTT assay; assay type: functional
[4] = Cytotoxicity against BALB/c mouse peritoneal macrophages incubated for 48 hrs by MTT assay; assay type: cell-based, Peritoneal macrophage
How it was run: (§1)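 Intracellular amastigotes in macrophages and the matched macrophage cytotoxicity readout. Values are mean ± SD from three different experiments.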

[5] = tested on: Leishmania amazonensis; assay: Antileishmanial activity against amastigotes stage of Leishmania amazonensis MHOM/BR/Josefa infected in BALB/c mouse peritoneal macrophage incubated for 48 hrs by Giemsa staining based microscopic method; assay type: functional, organism-based; how it was run: as §1
[6] = Selectivity index, ratio of CC50 for BALB/c mouse peritoneal macrophage to IC50 for amastigotes stage of Leishmania amazonensis MHOM/BR/Josefa infected in BALB/c mouse peritoneal macrophage; assay type: toxicity; conditions: peritoneal macrophages, read-out: Ratio CC50/IC50
[7] = tested on: Leishmania chagasi; assay: Antileishmanial activity against amastigotes stage of Leishmania chagasi MHOM/BR/1972/LD infected in BALB/c mouse bone-marrow derived macrophages incubated for 3 days by hematoxylin-eosin staining based cell counting method; assay type: functional, organism-based; conditions: 72 h
[8] = tested on: Leishmania amazonensis; assay: Antileishmanial activity against promastigote stage of Leishmania amazonensis MHOM/BR/73/M2269 by erythrosine-B staining based Neubauer chamber based cell counting method; assay type: functional, organism-based

| SMILES | selectivity ratio [1] | IC50 [2] [nM] | Ratio IC50 [3] | CC50 at 48 h [4] [µM] | IC50 [5] [nM] | selectivity ratio [6] | IC50 [7] [nM] | IC50 [8] [µM] |
| --- | --- | --- | --- | --- | --- | --- | --- | --- |
| CC1(c2cccc([Te][Te]c3cccc(C4(C)OCCO4)c3)c2)OCCO1 | 25 | 900 | 20 |  |  |  |  |  |
| CCCCCCCCCCCCCCCCOP(=O)([O-])OCC[N+](C)(C)C [MILTEFOSINE] | 3 | 20700 |  | 20.3 | 1700 | 12 |  |  |
| CC1(c2ccc([Te][Te]c3ccc(C4(C)OCCO4)cc3)cc2)OCCO1 | 194 | 900 | 20 | 8.3 | 500 | 18 |  |  |
| COc1ccc([Te]2(Cl)OC3(CCCCC3)/C2=C\Cl)cc1 (stereo unspecified) |  |  |  |  |  |  | 500 |  |
| CC[N+](CC)(CC)Cc1ccccc1.ClC1=C[Te-](Cl)(Cl)(Cl)OC1 |  |  |  |  |  |  |  | 4 |
| c1ccc([Te][Te]c2ccccc2)cc1 | 42 | 1400 |  |  |  |  |  |  |
| CC1(c2ccccc2[Te][Te]c2ccccc2C2(C)OCCO2)OCCO1 | 2 | 8000 | 3 |  |  |  |  |  |
